Source: ChEMBL document CHEMBL4184179, “Synthesis and biological evaluation of novel synthetic chalcone derivatives as anti-tumor agents targeting Cat L and Cat K” (Bioorg Med Chem, 2018)

Tests used:
[1] = target: Procathepsin L (Homo sapiens) (UniProt P07711); experiment: Inhibition of Cathepsin-L (unknown origin) at 5 uM preincubated for 15 mins followed by Z-Phe-Arg-AMC addition measured after 30 mins by fluorescence assay relative to control
Summary of the method: (§1)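 Run as for the Cat K assay: enzyme in 50 mM sodium acetate, 2.5 mM EDTA, 1 mM DTT, pH 6.0, compounds screened at 5 μM, 15 min preincubation at 37°C, substrate added, fluorescence (ex 355/em 460 nm) read at 30 min. Substrates: Cat B Z-Arg-Arg-AMC; Cat S Ac-Lys-Gln-Lys-Leu-Arg-AMC; Cat L as for Cat K.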

[2] = target: Cathepsin S (Homo sapiens) (UniProt P25774); experiment: Inhibition of Cathepsin-S (unknown origin) at 5 uM preincubated for 15 mins followed by Ac-Lys-Gln-Lys-Leu-Arg-AMC addition measured after 30 mins by fluorescence assay relative to control; summary of the method: as §1
[3] = target: T1, Cathepsin K (Homo sapiens) (UniProt P43235); experiment: Inhibition of recombinant human Cathepsin-K at 5 uM preincubated for 15 mins followed by Z-Phe-Arg-AMC addition measured after 30 mins by fluorescence assay relative to control
T1 sequence (whole entry): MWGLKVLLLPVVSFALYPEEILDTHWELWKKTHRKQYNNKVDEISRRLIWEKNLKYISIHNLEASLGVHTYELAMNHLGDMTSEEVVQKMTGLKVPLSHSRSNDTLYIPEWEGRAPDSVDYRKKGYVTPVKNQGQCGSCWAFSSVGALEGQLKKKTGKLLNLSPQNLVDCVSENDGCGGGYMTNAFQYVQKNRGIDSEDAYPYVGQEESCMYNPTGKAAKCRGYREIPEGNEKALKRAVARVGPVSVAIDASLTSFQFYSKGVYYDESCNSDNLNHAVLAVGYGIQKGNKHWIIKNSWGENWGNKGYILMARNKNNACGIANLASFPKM
Summary of the method: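 Recombinant human Cat K (5.5 ng/mL) in 50 mM sodium acetate, 2.5 mM EDTA, 1 mM DTT, pH 6.0, preincubated with compound (5 μM screen) 15 min at 37°C. Reaction started with Z-Phe-Arg-AMC (10 μM, as added). Fluorescence (ex 355/em 460 nm) read after 30 min; inhibition rate calculated from intensity.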

MCF7 = experiment: Antiproliferative activity against human MCF7 cells after 48 hrs by MTT assay; assay type: functional, cell-based; conditions: for IC50: MCF7, 48 h
[4] = target: Cathepsin B (Homo sapiens) (UniProt P07858); experiment: Inhibition of Cathepsin-B (unknown origin) at 5 uM preincubated for 15 mins followed by Z-Arg-Arg-AMC addition measured after 30 mins by fluorescence assay relative to control; summary of the method: as §1
HCT-116 = experiment: Antiproliferative activity against human HCT116 cells after 48 hrs by MTT assay; assay type: functional, cell-based; conditions: for IC50: HCT-116, 48 h
Summary of the method: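 Cells grown in RPMI 1640 with 10% FBS; about 4×10^3 cells per well seeded, held 24 h at 37°C in 5% CO2, then exposed to compounds at six concentrations (0.001–100 μM) for 48 h. MTT added at 0.5 mg/mL final for 4 h at 37°C, formazan dissolved in DMSO, absorbance read at 540 nm.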

143B = experiment: Antiproliferative activity against human 143B cells after 48 hrs by MTT assay; assay type: functional, cell-based

Procathepsin L (Homo sapiens), sequence (P07711 114-333 limits assumed): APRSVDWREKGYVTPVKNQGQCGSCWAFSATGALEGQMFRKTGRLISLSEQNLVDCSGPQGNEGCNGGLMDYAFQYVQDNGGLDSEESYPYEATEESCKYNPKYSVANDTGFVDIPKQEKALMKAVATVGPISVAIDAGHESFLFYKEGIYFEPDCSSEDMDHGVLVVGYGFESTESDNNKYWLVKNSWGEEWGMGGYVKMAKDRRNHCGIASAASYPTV
Cathepsin S (Homo sapiens), sequence (P25774 115-331 limits assumed): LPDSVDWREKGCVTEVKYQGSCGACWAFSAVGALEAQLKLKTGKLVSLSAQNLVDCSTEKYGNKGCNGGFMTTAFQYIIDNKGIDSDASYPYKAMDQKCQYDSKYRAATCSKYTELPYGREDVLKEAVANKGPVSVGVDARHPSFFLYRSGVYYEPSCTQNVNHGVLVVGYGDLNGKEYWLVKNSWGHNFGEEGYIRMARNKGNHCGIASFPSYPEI

In the case of `Cc1cccc(C(=O)Nc2cccc(/C=C/C(=O)c3nc4ccccc4[nH]3)c2)c1`, the inhibition [1] is reported as 88.5%, the inhibition [2] is reported as 45.2% and the inhibition [3] is reported as 78%. For the same molecule, the IC50 (MCF7) was 5.59 µM, the inhibition [4] was 41.3% and the IC50 (HCT-116) was 1.42 µM. It also gave an IC50 (143B) of 4.88 µM.

`O=C(Nc1cccc(/C=C/C(=O)c2nc3ccccc3[nH]2)c1)c1cccc(C(F)(F)F)c1` showed an IC50 (MCF7) of 21.5 µM, an IC50 (HCT-116) of 3.36 µM and an IC50 (143B) of 9.57 µM.

For `O=C(/C=C/c1cccc(NS(=O)(=O)c2ccccc2Cl)c1)c1nc2ccccc2[nH]1`, the inhibition [1] was 62.9%, the inhibition [2] was 45.7% and the inhibition [3] was 86.5%. The IC50 (MCF7) was 4.28 µM, the inhibition [4] was 32.5% and the IC50 (HCT-116) was 0.987 µM. It also gave an IC50 (143B) of 4.79 µM.

`O=C(Nc1cccc(/C=C/C(=O)c2nc3ccccc3[nH]2)c1)c1cccc(Cl)c1` gave an inhibition [1] of 86%, an inhibition [2] of 19.5% and an inhibition [3] of 73%. The IC50 (MCF7) was 7.83 µM, the inhibition [4] was 30.5% and the IC50 (HCT-116) was 1.12 µM. It also gave an IC50 (143B) of 3.37 µM.

`O=C(/C=C/c1cccc(NC(=O)c2ccccc2Cl)c1)c1nc2ccccc2[nH]1` showed an IC50 (MCF7) of 4.57 µM, an IC50 (HCT-116) of 1.28 µM and an IC50 (143B) of 3.69 µM.

With `CC(C)C[C@H](NC(=O)[C@@H]1O[C@H]1C(=O)O)C(=O)NCCCCN=C(N)N` the inhibition [1] was 100%, the inhibition [3] was 100% and the inhibition [4] was 100%.

With `O=C(Nc1cccc(/C=C/C(=O)c2nc3ccccc3[nH]2)c1)c1ccc(Br)cc1` the IC50 (MCF7) was 7 µM, the IC50 (HCT-116) was 2.23 µM and the IC50 (143B) was 7.31 µM.

With `O=c1[nH]cc(F)c(=O)[nH]1` [FLUOROURACIL] the IC50 (MCF7) was 32.6 µM, the IC50 (HCT-116) was 8.64 µM and the IC50 (143B) was 25.2 µM.

`CCCNC(=O)[C@H]1O[C@@H]1C(=O)N[C@H](C(=O)N1CCC[C@H]1C(=O)O)[C@@H](C)CC` was tested, and the inhibition [4] was 100%.

`Cc1ccc(S(=O)(=O)Nc2cccc(/C=C/C(=O)c3nc4ccccc4[nH]3)c2)cc1` was tested, and the inhibition [1] was 93.8%, the inhibition [2] was 22% and the inhibition [3] was 86%. For the same molecule, the IC50 (MCF7) was 3.22 µM, the inhibition [4] was 34.3% and the IC50 (HCT-116) was 1.99 µM. It also gave an IC50 (143B) of 3.22 µM.

With `CC(=O)O[C@H]1C(=O)[C@@]2(C)[C@H]([C@H](OC(=O)c3ccccc3)[C@]3(O)C[C@H](OC(=O)[C@H](O)[C@@H](NC(=O)c4ccccc4)c4ccccc4)C(C)=C1C3(C)C)[C@]1(OC(C)=O)CO[C@@H]1C[C@@H]2O` [PACLITAXEL] the IC50 (HCT-116) was 0.014 µM.

`Cc1ccccc1S(=O)(=O)Nc1cccc(/C=C/C(=O)c2nc3ccccc3[nH]2)c1` gave an inhibition [1] of 71.3%, an inhibition [2] of 47.8% and an inhibition [3] of 91.3%. For the same molecule, the IC50 (MCF7) was 4.13 µM, the inhibition [4] was 40% and the IC50 (HCT-116) was 0.955 µM. It also gave an IC50 (143B) of 4.06 µM.

With `Cc1cc(C)cc(C(=O)Nc2cccc(/C=C/C(=O)c3nc4ccccc4[nH]3)c2)c1` the IC50 (MCF7) was 24.6 µM, the IC50 (HCT-116) was 1.55 µM and the IC50 (143B) was 4.01 µM.

In the case of `O=C(/C=C/c1cccc(NC(=O)c2ccccc2Br)c1)c1nc2ccccc2[nH]1`, the IC50 (MCF7) is reported as 4.52 µM, the IC50 (HCT-116) is reported as 1.68 µM and the IC50 (143B) is reported as 6.05 µM.

`Cc1ccc(S(=O)(=O)Nc2cccc(/C=C/C(=O)c3nc4ccccc4[nH]3)c2)cc1C` was tested, and the IC50 (MCF7) was 5.86 µM, the IC50 (HCT-116) was 2.23 µM and the IC50 (143B) was 5.05 µM.

With `CC(C)(F)C[C@H](C[C@@H](c1ccc(-c2ccc(S(C)(=O)=O)cc2)cc1)C(F)(F)F)C(=O)NC1(C#N)CC1` the inhibition [1] was 71.3%, the inhibition [2] was 100% and the inhibition [3] was 100%. For the same molecule, the IC50 (MCF7) was 45.4 µM, the inhibition [4] was 100% and the IC50 (HCT-116) was greater than 100 µM. For the same molecule, the IC50 (143B) was 12.7 µM.

`O=C(Nc1cccc(/C=C/C(=O)c2nc3ccccc3[nH]2)c1)c1ccccc1` was tested, and the IC50 (MCF7) was 11.2 µM, the IC50 (HCT-116) was 2.44 µM and the IC50 (143B) was 8.34 µM.

For `Cc1cc(C)cc(S(=O)(=O)Nc2cccc(/C=C/C(=O)c3nc4ccccc4[nH]3)c2)c1`, the IC50 (MCF7) was 4.57 µM, the IC50 (HCT-116) was 1.22 µM and the IC50 (143B) was 3.33 µM.

With `O=C(Nc1cccc(/C=C/C(=O)c2nc3ccccc3[nH]2)c1)c1ccc(Cl)cc1` the IC50 (MCF7) was 8.41 µM, the IC50 (HCT-116) was 2.27 µM and the IC50 (143B) was 7.44 µM.

`O=C(Nc1cccc(/C=C/C(=O)c2nc3ccccc3[nH]2)c1)c1cccc(Br)c1` gave an IC50 (MCF7) of 5.21 µM, an IC50 (HCT-116) of 1.55 µM and an IC50 (143B) of 4.62 µM.

With `O=C(/C=C/c1cccc(NS(=O)(=O)c2ccc(Cl)cc2)c1)c1nc2ccccc2[nH]1` the inhibition [1] was 58%, the inhibition [2] was 89.3% and the inhibition [3] was 58.1%. The IC50 (MCF7) was 3.82 µM, the inhibition [4] was 23.8% and the IC50 (HCT-116) was 1.96 µM. It also gave an IC50 (143B) of 7.45 µM.

With `Cc1ccc(C(=O)Nc2cccc(/C=C/C(=O)c3nc4ccccc4[nH]3)c2)cc1` the IC50 (MCF7) was 9.69 µM, the IC50 (HCT-116) was 1.66 µM and the IC50 (143B) was 6.56 µM.

`O=C(/C=C/c1cccc(NS(=O)(=O)c2cccc(Cl)c2)c1)c1nc2ccccc2[nH]1` showed an inhibition [1] of 78.9%, an inhibition [2] of 52.6% and an inhibition [3] of 89.2%. For the same molecule, the IC50 (MCF7) was 4.16 µM, the inhibition [4] was 15.2% and the IC50 (HCT-116) was 0.737 µM. For the same molecule, the IC50 (143B) was 2.51 µM.

With `Cc1cccc(S(=O)(=O)Nc2cccc(/C=C/C(=O)c3nc4ccccc4[nH]3)c2)c1` the inhibition [1] was 92.3%, the inhibition [2] was 50.1% and the inhibition [3] was 93.5%. For the same molecule, the Activity (MCF7) was “Dose-dependent effect”, the IC50 (MCF7) was 0.886 µM and the inhibition [4] was 45.6%. For the same molecule, the Activity (HCT-116) was “Dose-dependent effect”, the IC50 (HCT-116) was 0.597 µM and the Activity (143B) was “Dose-dependent effect”. For the same molecule, the IC50 (143B) was 0.791 µM.

Work on `Cc1ccccc1C(=O)Nc1cccc(/C=C/C(=O)c2nc3ccccc3[nH]2)c1` yielded an IC50 (MCF7) of 5.87 µM, an IC50 (HCT-116) of 1.87 µM and an IC50 (143B) of 8.29 µM.

Work on `COc1cccc(C(=O)Nc2cccc(/C=C/C(=O)c3nc4ccccc4[nH]3)c2)c1` yielded an IC50 (MCF7) of 17.8 µM, an IC50 (HCT-116) of 3.68 µM and an IC50 (143B) of 4.61 µM.

`O=C(/C=C/c1cccc(NS(=O)(=O)c2cc(Cl)cc(Cl)c2)c1)c1nc2ccccc2[nH]1` showed an IC50 (MCF7) of 20 µM, an IC50 (HCT-116) of 2.84 µM and an IC50 (143B) of 5.95 µM.

`COc1ccc(C(=O)Nc2cccc(/C=C/C(=O)c3nc4ccccc4[nH]3)c2)cc1` gave an IC50 (MCF7) of 20.1 µM, an IC50 (HCT-116) of 4.88 µM and an IC50 (143B) of 6.33 µM.

`O=C(/C=C/c1ccccc1)c1nc2ccccc2[nH]1` gave an inhibition [1] of 35.4%, an inhibition [2] of 13% and an inhibition [3] of 37.9%. For the same molecule, the inhibition [4] was 10.1%.

With `O=C(Nc1cccc(/C=C/C(=O)c2nc3ccccc3[nH]2)c1)c1cc(Cl)cc(Cl)c1` the IC50 (MCF7) was greater than 100 µM, the IC50 (HCT-116) was 1.65 µM and the IC50 (143B) was 3.66 µM.
